Experimental data published in paper PMC4857052 (Molecular pharmacology, 2012).
Entries after “also recorded” stand apart in the source; their conditions may differ.

Experiments:
[1] = test system: T. b. brucei bloodstream forms strain 427 WT; experiment: Alamar blue drug sensitivity assay, wild-type; assay type: cell-based, Trypanosoma brucei brucei; conditions: for effect on bloodstream trypanosomes (in words): Alamar blue viability assay; for EC50: Trypanosoma brucei, read-out: EC50, WT, Mean, Alamar blue assay, wild-type sensitive control strain
Method in brief: (§1)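 Bloodstream-form T. b. brucei s427 grown in HMI-9 with 10% FBS at 37°C under 5% CO2. Resistant lines were made by months of stepwise-increasing exposure to the analog, then cloned by limiting dilution. Viability was read by resazurin (Alamar blue) reduction. Thymidine rescue was tested by adding 100 μM thymidine.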

5FURes T. b. brucei = experiment: Alamar blue drug sensitivity assay, 5FURes; assay type: cell-based, Trypanosoma brucei brucei; conditions: for EC50: Trypanosoma brucei, read-out: EC50, 5FURes, Mean; for RF, 5FURes: resistance factor: IC50(resistant clone)/IC50(WT)
Method in brief: as §1

5FOARes T. b. brucei = experiment: Alamar blue drug sensitivity assay, 5FOARes; assay type: cell-based, Trypanosoma brucei brucei; conditions: for EC50: Trypanosoma brucei, read-out: EC50, 5FOARes, Mean; for RF, 5FOARes: resistance factor: IC50(resistant clone)/IC50(WT)
Method in brief: as §1

5F-2′dURes T. b. brucei = experiment: Alamar blue drug sensitivity assay, 5F-2′dURes; assay type: cell-based, Trypanosoma brucei brucei; conditions: for EC50: Trypanosoma brucei, read-out: EC50, 5F-2′dURes, Mean; for RF, 5F-2′dURes: resistance factor: IC50(resistant clone)/IC50(WT)
Method in brief: as §1

TbU1 = conditions: procyclic forms (PCF), ref De Koning and Jarvis (1998), Papageorgiou et al. (2005), Gudin et al. (2006), cited from earlier work; for Ki: read-out: Ki, U1; for Ki / Ki, U1: NE = no effect on uptake at concentration indicated
[2] = test system: T. b. brucei bloodstream forms; experiment: Uptake of other radiolabeled pyrimidines by wild-type bloodstream forms; assay type: cell-based, Trypanosoma brucei brucei; conditions: over 15 min; 2.5 μM [3H]-2′-deoxycytidine, 0.25 μM [3H]-cytosine, 1 μM [3H]-thymine
TbU3 uracil transporter = experiment: [3H]-uracil transport in bloodstream forms; assay type: cell-based, Trypanosoma brucei brucei; conditions: for Km: read-out: Km, U3, bloodstream forms (BSF), Km of the permeant itself
[3] = test system: P1-type nucleoside transporter; experiment: [3H]-inosine uptake in bloodstream forms; assay type: cell-based, Trypanosoma brucei brucei; conditions: read-out: Km of inosine uptake; n = 3
Method in brief: (§2)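 Log-phase cells were washed into HEPES/bicarbonate glucose buffer (pH 7.3) at 1 × 10^8/ml and mixed with an equal volume of [3H]-permeant, with or without unlabeled competitor, at ambient temperature. Uptake was stopped with ice-cold buffer containing saturating unlabeled permeant, then cells were spun through oil. Counts were corrected for nonspecific binding and Km, Vmax and Ki obtained by curve fitting. Runs were in triplicate. Thymidine: 10 μM label, 15 min. Orotic acid: 10 min.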

[4] = test system: TbT1 (P1-type nucleoside transporter); experiment: [3H]-thymidine transport in bloodstream forms; assay type: cell-based, Trypanosoma brucei brucei; conditions: bloodstream forms
TbU3 = experiment: [3H]-uridine transport in bloodstream forms; assay type: cell-based, Trypanosoma brucei brucei; conditions: 2.5 μM [3H]-uridine
5-FURes T. b. brucei = experiment: Pyrimidine transport in 5-FURes bloodstream forms; assay type: cell-based, Trypanosoma brucei brucei
[5] = test system: s427WT T. b. brucei bloodstream forms; experiment: Kinetic parameters of pyrimidine transport in wild-type bloodstream forms; assay type: cell-based, Trypanosoma brucei brucei; conditions: [3H]-permeant; strain s427WT
Method in brief: as §2

C[C@H]1O[C@@H](n2cc(F)c(=O)[nH]c2=O)[C@H](O)[C@@H]1O [5-fluoro-5′deoxyuridine]
effect on bloodstream trypanosomes (in words) [1]: no effect up to at least 1 mM

Nc1nc(=O)n([C@@H]2O[C@H](CO)[C@@H](O)[C@H]2O)cc1F [5-fluorocytidine]
effect on bloodstream trypanosomes (in words) [1]: no effect up to at least 1 mM

Nc1nc(=O)[nH]cc1F [5-fluorocytosine]
effect on bloodstream trypanosomes (in words) [1]: no effect up to at least 1 mM

O=c1[nH]c(=O)n([C@@H]2O[C@H](CO)[C@@H](O)[C@H]2O)cc1F [5-fluorouridine]
effect on bloodstream trypanosomes (in words) [1]: no effect up to at least 1 mM; also recorded: no effect on trypanosome growth

O=c1[nH]c(=O)n([C@H]2C[C@H](O)[C@@H](CO)O2)cc1Cl [5Cl-2’-dUrd, 5-chloro-2′-deoxyuridine]
EC50 [1]: 54 µM
fold more sensitive than wild-type (5FURes T. b. brucei; 5-FURes): 15 fold
EC50 (5FURes T. b. brucei): 3.7 µM
RF, 5FURes (5FURes T. b. brucei): 0.07
EC50 (5FOARes T. b. brucei): 91 µM
RF, 5FOARes (5FOARes T. b. brucei): 1.7
EC50 (5F-2′dURes T. b. brucei): 22 µM
RF, 5F-2′dURes (5F-2′dURes T. b. brucei): 0.4

Nc1nc(=O)n([C@H]2C[C@H](O)[C@@H](CO)O2)cc1F [5Fl-2’-Ctd, 5-fluoro-2′-deoxycytidine]
EC50 [1]: 49.4 µM
reduction of sensitivity by addition of 100 μM thymidine ([1]; wild-type): 78 fold
EC50 (5FURes T. b. brucei): 55 µM
RF, 5FURes (5FURes T. b. brucei): 1.1
EC50 (5FOARes T. b. brucei): 126 µM
RF, 5FOARes (5FOARes T. b. brucei): 2.6
EC50 (5F-2′dURes T. b. brucei): > 5000 µM
RF, 5F-2′dURes (5F-2′dURes T. b. brucei): >100

C[C@H]1O[C@@H](n2ccc(=O)[nH]c2=O)[C@H](O)[C@@H]1O [5′-deoxyuridine]
effect on bloodstream trypanosomes (in words) [1]: no effect up to at least 1 mM

O=c1cn[nH]c(=O)[nH]1 [6-Azauracil]
EC50 [1]: 958 µM
EC50 (5FURes T. b. brucei): 157 µM
RF, 5FURes (5FURes T. b. brucei): 0.16
EC50 (5FOARes T. b. brucei): 1390 µM
RF, 5FOARes (5FOARes T. b. brucei): 1.4
EC50 (5F-2′dURes T. b. brucei): 1100 µM
RF, 5F-2′dURes (5F-2′dURes T. b. brucei): 1.2
Ki (TbU1): ~1 mM

Cc1cc(=O)[nH]c(=O)[nH]1 [6-Methyluracil]
Ki (TbU1): > 2.5 mM

Nc1ncnc2[nH]cnc12 [Adenine]
Ki, U1 (TbU1): NE, 1000

Nc1ncnc2c1ncn2[C@@H]1O[C@H](CO)[C@@H](O)[C@H]1O [Adenosine]
Ki, U1 (TbU1): NE, 1000

Nc1cc[nH]c(=O)n1 [Cytosine]
accumulation of radiolabeled permeant (in words) [2]: did not detectably accumulate
Ki, U1 (TbU1): NE, 1000

Nc1nc2nc[nH]c2c(=O)[nH]1 [Guanine]
Ki (TbU1): > 0.025 mM

Nc1nc2c(ncn2[C@@H]2O[C@H](CO)[C@@H](O)[C@H]2O)c(=O)[nH]1 [Guanosine]
Ki, U1 (TbU1): NE, 1000

O=c1[nH]cnc2nc[nH]c12 [Hypoxanthine]
Ki, U3 (TbU3 uracil transporter): NE, 1000
Ki, U1 (TbU1): NE, 1000

O=c1[nH]cnc2c1ncn2[C@@H]1O[C@H](CO)[C@@H](O)[C@H]1O [Inosine]
Km [3]: 890 ± 150 nM
Ki, U1 (TbU1): NE, 1000

N=C(N)c1ccc(OCCCCCOc2ccc(C(=N)N)cc2)cc1 [Pentamidine]
EC50 [1]: 0.0078 µM
EC50 (5FURes T. b. brucei): 0.0073 µM
RF, 5FURes (5FURes T. b. brucei): 0.94
EC50 (5FOARes T. b. brucei): 0.017 µM
RF, 5FOARes (5FOARes T. b. brucei): 2.2
EC50 (5F-2′dURes T. b. brucei): 0.0079 µM
RF, 5F-2′dURes (5F-2′dURes T. b. brucei): 1.0

Cc1c[nH]c(=O)[nH]c1=O [Thymine]
effect on [3H]-thymidine transport (in words) [4]: little or no effect
accumulation of radiolabeled permeant (in words) [2]: did not detectably accumulate
Ki (TbU1): > 1 mM

O=c1cc[nH]c(=O)[nH]1 [Uracil]
reduction of [3H]-uracil transport by unlabeled uracil (TbU3 uracil transporter; 0.15 μM [3H]-uracil, 1 mM unlabeled uracil): > 97%
rate of [3H]-uracil transport (TbU3 uracil transporter; 0.15 μM [3H]-uracil, linear for at least 120 s): 0.034 ± 0.002 pmol (10^7 cells)^−1s^−1
Vmax of uracil transport (TbU3 uracil transporter; mean of six triplicate experiments): 0.14 ± 0.03 pmol × 10^7 cells^−1 × s^−1
Km (TbU3 uracil transporter): 0.00054 ± 0.00011 mM
effect on [3H]-thymidine transport (in words) [4]: failing to reach 50% inhibition even at 2.5 mM
Ki (TbU3; read-out: Ki for inhibition of [3H]-uridine uptake, n = 3): 1600 ± 200 nM
Km (5-FURes T. b. brucei; [3H]-permeant, strain 5-FURes): 660 ± 150 nM
Vmax (5-FURes T. b. brucei; [3H]-permeant, strain 5-FURes): 0.16 ± 0.02 pmol (10^7 cells)^−1s^−1
Km [5]: 0.0015 ± 0.0003 mM
Vmax [5]: 0.27 ± 0.05 pmol (10^7 cells)^−1s^−1
Km (TbU1; read-out: Km, U1, bold entry): 460 ± 90 nM

O=c1[nH]c(=O)c2[nH]c(=O)[nH]c2[nH]1 [Uric acid]
Ki, U1 (TbU1): NE, 1000

O=c1ccn([C@@H]2O[C@H](CO)[C@@H](O)[C@H]2O)c(=O)[nH]1 [Uridine]
inhibition of [3H]-uracil uptake (TbU3 uracil transporter; 10 mM of the nucleoside, 0.15 μM [3H]-uracil): ~ 50%
Km (TbU3 uracil transporter): 9.5 ± 2.7 mM
rate of [3H]-uridine transport (TbU3; 0-30 min): 0.0043 ± 0.0003 pmol(10^7 cells)^−1s^−1
Ki (5-FURes T. b. brucei; read-out: Ki for [3H]-uracil transport in 5-FURes, n = 3): ~10 mM
Km [5]: 9.5 ± 2.7 mM
Vmax [5]: 16 ± 4 pmol (10^7 cells)^−1s^−1
Ki (TbU1): 0.033 ± 0.005 mM
